Converted amounts (≈) assume the structure as drawn.
Legend:
Staphylococcus aureus [1] = experiment: Antibacterial activity against methicillin-sensitive […] Staphylococcus aureus ATCC 29213 after 20 hrs by broth microdilution method; format: functional; conditions: ATCC 29213, 20 h
Outline: (§1)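 NCCLS broth microdilution in cation-adjusted Mueller–Hinton broth. Serial 2-fold compound dilutions were inoculated with 5 × 10⁴ CFU per 0.1 mL and incubated at 35 °C for 20 h before scoring the MIC.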

Enterococcus faecalis [2] = experiment: Antibacterial activity against vancomycin-resistant Enterococcus faecalis SR7914 after 20 hrs by broth microdilution method; format: functional; conditions: SR7914, 20 h; outline: as §1
Staphylococcus aureus [3] = experiment: Antibacterial activity against methicillin-resistant Staphylococcus aureus isolate SR3637 after 20 hrs by broth microdilution method; format: functional; conditions: isolate SR3637, 20 h; outline: as §1
Enterococcus faecalis [4] = experiment: Antibacterial activity against Enterococcus faecalis ATCC 29212 after 20 hrs by broth microdilution method; format: functional; conditions: ATCC 29212, 20 h; outline: as §1
Enterococcus faecium [5] = experiment: Antibacterial activity against vancomycin-resistant Enterococcus faecium SR7917 after 20 hrs by broth microdilution method; format: functional; conditions: SR7917, 20 h; outline: as §1
Enterococcus faecium [6] = experiment: Antibacterial activity against Enterococcus faecium ATCC 19434 after 20 hrs by broth microdilution method; format: functional; conditions: ATCC 19434, 20 h; outline: as §1
[7] = molecular target: T1, Phospho-N-acetylmuramoyl-pentapeptide-transferase (Bacillus subtilis (strain 168), UniProt Q03521); experiment: Competitive inhibition of Bacillus subtilis MraY using UDP-MurNAc-pentapeptide as substrate after 30 mins by Lineweaver-Burk plot
T1 sequence (Q03521 whole entry): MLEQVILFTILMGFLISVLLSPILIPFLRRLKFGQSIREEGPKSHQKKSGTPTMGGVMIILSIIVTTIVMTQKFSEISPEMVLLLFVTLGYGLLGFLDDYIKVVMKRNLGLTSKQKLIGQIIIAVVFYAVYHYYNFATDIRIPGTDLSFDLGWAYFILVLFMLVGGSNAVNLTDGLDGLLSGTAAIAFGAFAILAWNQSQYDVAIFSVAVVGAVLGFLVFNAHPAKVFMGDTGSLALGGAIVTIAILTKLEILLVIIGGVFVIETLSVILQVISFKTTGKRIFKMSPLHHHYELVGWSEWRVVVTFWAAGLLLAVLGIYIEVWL
Outline: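 B. subtilis MraY was assayed at pH 7.5 (100 mM Tris-HCl, 40 mM MgCl₂, 250 mM NaCl, 8.4 mM N-lauroylsarcosine), started by enzyme and run 30 min at 37 °C. Initial rates were taken at 0.25–1.5 mM UDP-MurNAc-[¹⁴C]pentapeptide, fixed 1 mM C₅₅-P, and several inhibitor levels. Lipid I was separated by TLC and scanned. Ki came from Lineweaver–Burk plots assuming a ping-pong Bi Bi mechanism.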

[8] = molecular target: T2, Undecaprenyl-phosphate alpha-N-acetylglucosaminyl 1-phosphate transferase (Thermotoga maritima (strain ATCC 43589 / MSB8 / DSM 3109 / JCM 10099), UniProt Q9X1N5); experiment: Inhibition of Thermotoga maritima WecA using radiolabeled UDP-[14C]GlcNAc as substrate after 30 mins
T2 sequence (Q9X1N5 whole entry): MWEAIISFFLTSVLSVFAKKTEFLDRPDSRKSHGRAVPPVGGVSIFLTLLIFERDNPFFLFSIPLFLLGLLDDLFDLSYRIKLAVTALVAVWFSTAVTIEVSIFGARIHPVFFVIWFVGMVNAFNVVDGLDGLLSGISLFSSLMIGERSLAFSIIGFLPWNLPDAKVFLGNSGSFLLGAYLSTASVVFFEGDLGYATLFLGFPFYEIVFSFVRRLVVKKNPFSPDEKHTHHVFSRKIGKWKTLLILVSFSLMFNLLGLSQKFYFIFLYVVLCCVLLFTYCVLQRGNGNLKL
Outline: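 Purified Thermotoga maritima WecA was assayed at pH 8 (100 mM Tris-HCl, 10 mM MgCl₂, 1.1 mM C₅₅-P, 0.16 mM UDP-[¹⁴C]GlcNAc, 92.7 mM Triton X-100), final concentrations. The reaction was started by enzyme, run 30 min at 65 °C and stopped at 100 °C for 1 min. C₅₅-PP-GlcNAc was separated by TLC and scanned. IC50 was relative to a no-inhibitor control, mean of triplicates.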

[9] = molecular target: T1, Phospho-N-acetylmuramoyl-pentapeptide-transferase; experiment: Noncompetitive inhibition of Bacillus subtilis MraY using […] as substrate after 30 mins by Lineweaver-Burk plot

Row | Structure (SMILES) | MIC (Staphylococcus aureus [1]) | MIC (Enterococcus faecalis [2]) | MIC (Staphylococcus aureus [3]) | MIC (Enterococcus faecalis [4]) | MIC (Enterococcus faecium [5]) | MIC (Enterococcus faecium [6]) | Ki [7] | IC50 [8] | Ki [9]
1 | CCCCCCCCCCCCCCC[C@H](NC(=O)[C@@H](NC(=O)OCc1ccccc1)[C@@H]1CCNC(=N)N1)C(=O)NCCCN[C@H](C(=O)O)[C@H](O[C@@H]1O[C@H](CN)[C@@H](O)[C@H]1O)[C@H]1O[C@@H](n2ccc(=O)[nH]c2=O)[C@H](O)[C@@H]1O | 8 µg/mL (≈ 7.54 µM) | 4 µg/mL (≈ 3.77 µM) | 8 µg/mL (≈ 7.54 µM) | 4 µg/mL (≈ 3.77 µM) | 8 µg/mL (≈ 7.54 µM) |  |  |  | 
2 | CCCCOc1ccc(-c2ccc(CC[C@@H](NC(=O)[C@@H](NC(=O)N[C@H](C(=O)O)C(C)C)[C@@H]3CCNC(=N)N3)C(=O)NCCCN[C@H](C(=O)O)[C@H](O[C@@H]3O[C@H](CN)[C@@H](O)[C@H]3O)[C@H]3O[C@@H](n4ccc(=O)[nH]c4=O)[C@H](O)[C@@H]3O)cc2)cc1 | 64 µg/mL (≈ 57.5 µM) | 64 µg/mL (≈ 57.5 µM) | 64 µg/mL (≈ 57.5 µM) | 32 µg/mL (≈ 28.8 µM) | 8 µg/mL (≈ 7.19 µM) | 4 µg/mL (≈ 3.6 µM) |  |  | 
3 | CCCCCCCCCCCCCCC[C@@H](NC(=O)[C@@H](N)[C@@H]1CCNC(=N)N1)C(=O)NCCCN[C@H](C(=O)O)[C@H](O[C@@H]1O[C@H](CN)[C@@H](O)[C@H]1O)[C@H]1O[C@@H](n2ccc(=O)[nH]c2=O)[C@H](O)[C@@H]1O | 8 µg/mL (≈ 8.63 µM) | 8 µg/mL (≈ 8.63 µM) | 8 µg/mL (≈ 8.63 µM) | 4 µg/mL (≈ 4.31 µM) | 8 µg/mL (≈ 8.63 µM) |  |  |  | 
4 | CCCCCCCCCCCCCCC[C@@H](NC(=O)[C@H](CCCNC(=N)N)NC(=O)N[C@H](C(=O)O)C(C)C)C(=O)NCCCN[C@H](C(=O)O)[C@H](O[C@@H]1O[C@H](CN)[C@@H](O)[C@H]1O)[C@H]1O[C@@H](n2ccc(=O)[nH]c2=O)[C@H](O)[C@@H]1O | 4 µg/mL (≈ 3.73 µM) | 4 µg/mL (≈ 3.73 µM) | 4 µg/mL (≈ 3.73 µM) | 4 µg/mL (≈ 3.73 µM) | 2 µg/mL (≈ 1.87 µM) |  |  |  | 
5 | CCCCCCOc1ccc(-c2ccc([C@@H](NC(=O)[C@@H](NC(=O)N[C@H](C(=O)O)C(C)C)[C@@H]3CCNC(=N)N3)C(=O)NCCCN[C@H](C(=O)O)[C@H](O[C@@H]3O[C@H](CN)[C@@H](O)[C@H]3O)[C@H]3O[C@@H](n4ccc(=O)[nH]c4=O)[C@H](O)[C@@H]3O)cc2)cc1 | 16 µg/mL (≈ 14.4 µM) | 16 µg/mL (≈ 14.4 µM) | 16 µg/mL (≈ 14.4 µM) | 16 µg/mL (≈ 14.4 µM) | 8 µg/mL (≈ 7.19 µM) | 4 µg/mL (≈ 3.6 µM) |  |  | 
6 | CCCCCCCCCCCCCCC[C@@H](NC(=O)[C@H](CCCN)NC(=O)N[C@H](C(=O)O)C(C)C)C(=O)NCCCN[C@H](C(=O)O)[C@H](O[C@@H]1O[C@H](CN)[C@@H](O)[C@H]1O)[C@H]1O[C@@H](n2ccc(=O)[nH]c2=O)[C@H](O)[C@@H]1O | 4 µg/mL (≈ 3.88 µM) | 8 µg/mL (≈ 7.77 µM) | 8 µg/mL (≈ 7.77 µM) | 8 µg/mL (≈ 7.77 µM) | 8 µg/mL (≈ 7.77 µM) |  |  |  | 
7 | CCCCCCCCCCCCCCC[C@H](NC(=O)[C@H](CCCN)NC(=O)N[C@H](C(=O)O)C(C)C)C(=O)NCCCN[C@H](C(=O)O)[C@H](O[C@@H]1O[C@H](CN)[C@@H](O)[C@H]1O)[C@H]1O[C@@H](n2ccc(=O)[nH]c2=O)[C@H](O)[C@@H]1O | 4 µg/mL (≈ 3.88 µM) | 8 µg/mL (≈ 7.77 µM) | 2 µg/mL (≈ 1.94 µM) | 8 µg/mL (≈ 7.77 µM) | 4 µg/mL (≈ 3.88 µM) |  |  |  | 
8 | CC(C)C[C@@H](NC(=O)[C@@H](NC(=O)N[C@H](C(=O)O)C(C)C)[C@@H]1CCN=C(N)N1)C(=O)NCCCN[C@H](C(=O)O)[C@H](O[C@@H]1O[C@H](CN)[C@@H](O)[C@H]1O)[C@H]1O[C@@H](n2ccc(=O)[nH]c2=O)[C@H](O)[C@@H]1O |  |  |  |  |  |  | 0.049 µM | 1560 µM | 0.049 µM
9 | CCCCCCCCCCCCCCC[C@@H](NC(=O)[C@@H](NC(=O)OCc1ccccc1)[C@@H]1CCNC(=N)N1)C(=O)NCCCN[C@H](C(=O)O)[C@H](O[C@@H]1O[C@H](CN)[C@@H](O)[C@H]1O)[C@H]1O[C@@H](n2ccc(=O)[nH]c2=O)[C@H](O)[C@@H]1O | 8 µg/mL (≈ 7.54 µM) | 4 µg/mL (≈ 3.77 µM) | 8 µg/mL (≈ 7.54 µM) | 4 µg/mL (≈ 3.77 µM) | 4 µg/mL (≈ 3.77 µM) |  |  |  | 
